For series [1], the system named is Mus musculus. Description: Immuno-adjuvant activity in recombinant Porphyromonas gingivalis HagB-immunized BALB/c mouse assessed as potentiation of antibody response to rHagB by measuring increase in serum anti-rHagB IgG1 activity at 100 ug, sc administered immediately and on day 14, 28 and measured at week 2 to 4 by ELISA. In kind it is functional, organism-based. (In general: In an ELISA, binding on a coated surface is turned into a signal by an enzyme label.)

Series [2] relates to Mus musculus. The series is described as follows: Immuno-adjuvant activity in OVA-immunized BALB/c mouse assessed as potentiation of antibody response to OVA by measuring increase in serum anti-OVA IgG1 activity at 100 ug, sc administered immediately and on day 14, 28 and measured at week 6 by ELISA. In kind it is functional, organism-based. An outline of the steps:
(§1)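 Female BALB/c mice (8–10 weeks, six per group) got sc OVA (20 μg) plus adjuvant (100 μg) on days 0, 14 and 28. Tail-vein serum was taken before each dose and 2 weeks after the last. ELISA plates were coated with OVA (0.1 μg/mL) in borate-buffered saline, pH 8.2. Serial 2-fold serum dilutions were run in duplicate, detected with HRP anti-mouse IgG/IgG1/IgG2a and o-phenylenediamine, and read at 490 nm.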

For series [3], the system named is Mus musculus. Description: Immuno-adjuvant activity in OVA-immunized BALB/c mouse assessed as potentiation of antibody response to OVA by measuring serum anti-OVA IgG1 level at 100 ug, sc administered immediately and on day 14, 28 and measured at week 6 by ELISA (reference value: 113 +/- 37 ug/ml). In kind it is functional. In short, it runs like this:
as §1

The test system of series [4] is Mus musculus. Description: Immuno-adjuvant activity in OVA-immunized BALB/c mouse assessed as potentiation of antibody response to OVA by measuring serum anti-OVA IgG2a level at 100 ug, sc administered immediately and on day 14, 28 and measured at week 6 by ELISA (reference value: 0.1 ug/ml). In kind it is functional. In short, it runs like this:
as §1

Series [5] deals with Mus musculus. The series is described as follows: Immuno-adjuvant activity in OVA-immunized BALB/c mouse assessed as potentiation of antibody response to OVA by measuring increase in serum anti-OVA IgG activity at 100 ug, sc administered immediately and on day 14, 28 and measured at week 2 to 6 by ELISA. In kind it is functional, organism-based. In short, it runs like this:
as §1

Series [6] relates to Mus musculus. The series is described as follows: Immuno-adjuvant activity in OVA-immunized BALB/c mouse assessed as potentiation of antibody response to OVA by measuring ratio of serum anti-OVA IgG2a to serum anti-OVA IG1 level at 100 ug, sc administered immediately and on day 14, 28 and measured at week 6 by ELISA. In kind it is functional.
Series [7] in a line: Toxicity in OVA-immunized BALB/c mouse assessed as changes in body weight at 100 ug, sc administered immediately and on day 14, 28 and measured at week 6. The note with it: in vivo. Type of series: organism-based. An outline of the steps: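 Female BALB/c mice (8–10 weeks, six per group) received sc OVA (20 μg) with adjuvant (100 μg) on days 0, 14 and 28. Body weight was recorded before each immunization and 2 weeks after the final one.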

Series [8] relates to Mus musculus. Description: Immuno-adjuvant activity in recombinant Porphyromonas gingivalis HagB-immunized BALB/c mouse assessed as potentiation of antibody response to rHagB by measuring increase in serum anti-rHagB IgG2a activity at 100 ug, sc administered immediately and on day 14, 28 and measured at week 2 to 6 by ELISA. Type of series: functional, organism-based.
A short description of series [9]: Acute toxicity in BALB/c mouse assessed as mouse survival at 5000 ug, sc measured after 5 days. In kind it is organism-based. The note with it: in vivo. An outline of the steps: (§2)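 Female BALB/c mice, 10 weeks old, 5 per group, given a single subcutaneous injection in the neck of adjuvant in 0.1 mL PBS at doses from 100 to 5000 μg, with untreated controls. Survival was counted 5 days after injection. Surviving mice were checked through day 7 for fur condition, behaviour, lethargy and lesion formation.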

Series [10] can be described thus: Acute toxicity in BALB/c mouse assessed as lethargy at 100 to 2000 ug, sc measured at day 7 post injection. In kind it is organism-based. Conditions: in vivo. In short, it runs like this: as §2
The nature of series [11]: Acute toxicity in BALB/c mouse assessed as lesion formation at 100 to 2000 ug, sc measured at day 7 post injection. Type of series: organism-based. Conditions: in vivo. An outline of the steps:
as §2

Series [12] has as its system Mus musculus. The series is described as follows: Immuno-adjuvant activity in OVA-immunized BALB/c mouse assessed as potentiation of antibody response to OVA by measuring increase in serum anti-OVA IgG1 activity at 100 ug, sc administered immediately and on day 14, 28 and measured at week 2 to 4 by ELISA. In kind it is functional, organism-based. In short, it runs like this: as §1

Series [13] relates to Mus musculus. The series is described as follows: Immuno-adjuvant activity in OVA-immunized BALB/c mouse assessed as potentiation of antibody response to OVA by measuring serum anti-OVA IgG2a activity at 100 ug, sc administered immediately and on day 14, 28 and measured at week 2 by ELISA. Type of series: functional, organism-based. In short, it runs like this:
as §1

The test system of series [14] is Mus musculus. The series is described as follows: Immuno-adjuvant activity in OVA-immunized BALB/c mouse assessed as potentiation of antibody response to OVA by measuring increase in serum anti-OVA IgG2a activity at 100 ug, sc administered immediately and on day 14, 28 and measured at week 4 to 6 by ELISA. In kind it is functional, organism-based. In short, it runs like this: as §1

For series [15], the system named is Mus musculus. Description: Immuno-adjuvant activity in recombinant Porphyromonas gingivalis HagB-immunized BALB/c mouse assessed as potentiation of antibody response to rHagB by measuring serum anti-rHagB IgG1 activity at 100 ug, sc administered immediately and on day 14, 28 and measured at week 6 by ELISA. Type of series: functional, organism-based.
Series [16] concerns Mus musculus. Description: Immuno-adjuvant activity in recombinant Porphyromonas gingivalis HagB-immunized BALB/c mouse assessed as potentiation of antibody response to rHagB by measuring increase in serum anti-rHagB IgG activity at 100 ug, sc administered immediately and on day 14, 28 and measured at week 2 to 4 by ELISA. In kind it is functional, organism-based.
Series [17] has as its system Mus musculus. The series is described as follows: Immuno-adjuvant activity in recombinant Porphyromonas gingivalis HagB-immunized BALB/c mouse assessed as potentiation of antibody response to rHagB by measuring increase in serum anti-rHagB IgG activity at 100 ug, sc administered immediately and on day 14, 28 and measured at week 6 by ELISA. Type of series: functional, organism-based.

Series [18] can be described thus: Acute toxicity in BALB/c mouse assessed as normal animal behaviour with healthy fur at 100 to 2000 ug, sc measured at day 5 post injection. The note with it: in vivo. In kind it is organism-based. An outline of the steps: as §2
Series [19] can be described thus: Acute toxicity in BALB/c mouse assessed as mouse survival at 100 to 2000 ug, sc measured after 5 days. Type of series: organism-based. Conditions: in vivo. In short, it runs like this:
as §2

Calls of active or inactive are those of the source. The calls are words filed in the database; no cut-off is given here.

Regarding `CCCCCCCCCCCCNC(=O)[C@H]1O[C@@H](O[C@H]2CC[C@]3(C)[C@H]4CC=C5[C@H]6CC(C)(C)CC[C@]6(C(=O)O[C@@H]6O[C@H](C)[C@H](O)[C@H](O)[C@H]6O[C@@H]6O[C@@H](C)[C@H](O[C@@H]7OC[C@@H](O)[C@H](O)[C@H]7O)[C@@H](O[C@@H]7O[C@H](CO)[C@@H](O)[C@H](O[C@@H]8OC[C@@H](O)[C@H](O)[C@H]8O)[C@H]7O)[C@H]6O)CC[C@@]5(C)[C@]4(C)CC[C@H]3[C@]2(C)C=O)[C@H](O[C@@H]2O[C@H](CO)[C@H](O)[C@H](O)[C@H]2O)[C@@H](O[C@@H]2O[C@@H](C)[C@H](O)[C@@H](O)[C@H]2O)[C@@H]1O`, the result in the series on Mus musculus [1], in the series on Mus musculus [2], with Mus musculus [5], in the series with Mus musculus [8], in the series with Mus musculus [12] and in the series on Mus musculus [14] was Active. The result in the series on Mus musculus [16] and in the series with Mus musculus [17] was Active. The Activity is 713 µg/mL with Mus musculus [3]; 208 µg/mL in the series on Mus musculus [4]; “Non-Toxic” in [7]; “Non-Toxic” in series [10]; “Non-Toxic” in series [11]; “Non-Toxic” in [18]. The Ratio with Mus musculus [6] was determined as 0.312. Moreover, the survival at 120 h in [9] was 0%; in series [19] it was 100%. For the same compound, the outcome in the series on Mus musculus [13] and in the series with Mus musculus [15] was inactive.

The values are drawn from ChEMBL document CHEMBL4321831, “Vaccine Adjuvants Derivatized from Momordica Saponins I and II” (J Med Chem, 2019).
